The text below walks through data of ChEMBL document CHEMBL1828502, “Quinolinyl and quinolinyl N-oxide chalcones: synthesis, antifungal and cytotoxic activities” (Eur J Med Chem, 2011).

Molecules are shown by their SMILES. Values after ≈ are worked out from the molar mass of the structure shown.

Assay [1] deals with Candida albicans. The assay can be described thus: Antifungal activity against Candida albicans by two fold serial dilution method. Format: functional. In outline:
(§1)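 Broth microdilution MIC following CLSI M27-A2 with twofold serial dilutions; strains ATCC 18804 (C. albicans), ATCC 22019 (C. parapsilosis), ATCC 750 (C. tropicalis), ATCC 32608 (C. gattii), kept on Sabouraud dextrose agar at 4 °C. Amphotericin B and trimethoprim/sulfamethoxazole served as positive controls.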

The test system of assay [2] is Paracoccidioides brasiliensis. The assay is described as follows: Antifungal activity against Paracoccidioides brasiliensis Pb18 after 10 days by broth microdilution method in presence of 1 M osmotic stabilizer sorbitol. The settings on record: 240 h. Format: functional. (In general: Dilution methods test growth across graded concentrations, often in twofold steps.)

In assay [3] the test system is TK-10. The assay can be described thus: Anticancer activity against human TK10 cells after 48 hrs by sulforhodamine B assay. Format: functional, cell-based. Put shortly:
(§2)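 Solid tumour lines from NCI (NCI colorimetric protocol), seeded and pre-incubated 24 h at 37 °C, 5% CO2, then exposed to compounds for 48 h. Proteins fixed with trichloroacetic acid, stained with sulforhodamine B, dye dissolved in 10 mM Tris, absorbance at 515 nm compared against initial-density control wells. IC50 from dose-response curves built with 1:2 serial dilutions; duplicate, repeated at least three times.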
(The SRB assay estimates cell density from bound dye.)

The test system of assay [4] is Cryptococcus gattii species complex. The assay can be described thus: Antifungal activity against Cryptococcus gattii by two fold serial dilution method. Format: functional, Cryptococcus bacillisporus. In outline: as §1
Assay [5] relates to Candida tropicalis. The assay can be described thus: Antifungal activity against Candida tropicalis after 2 days by broth microdilution method in presence of 1 M osmotic stabilizer sorbitol. Format: functional. The settings on record: 48 h.
Assay [6] has as its system HL-60. The assay is described as follows: Anticancer activity against human HL60 cells after 48 hrs by MTT assay. Format: functional, cell-based. In outline:
(§3)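 HL60 and Jurkat leukemia lines plated at 50,000 and 100,000 cells/well respectively and pre-incubated 24 h at 37 °C, 5% CO2. Compounds dissolved in DMSO and tested over a concentration range of […] for 48 h. Viability read by MTT reduction (4 h), formazan dissolved in acidic isopropanol, OD 590 nm. Values normalized to 0.05% DMSO control; IC50 taken graphically from dose-effect curves. Triplicate, three separate days.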

Assay [7] has as its system Paracoccidioides brasiliensis. The assay can be described thus: Antifungal activity against Paracoccidioides brasiliensis Pb18 by serial dilution method. Format: functional.
The test system of assay [8] is Candida parapsilosis. The assay can be described thus: Antifungal activity against Candida parapsilosis by two fold serial dilution method. Format: functional. The settings on record: Lodderomyces parapsilosis. Put shortly: as §1
Assay [9] concerns Jurkat. The assay is described as follows: Anticancer activity against human Jurkat cells after 48 hrs by MTT assay. Format: functional, cell-based. Put shortly:
as §3
In general terms: Tetrazolium dyes change colour on reduction, which living cells bring about.

The subject of assay [10] is UACC-62. The assay is described as follows: Anticancer activity against human UACC62 cells after 48 hrs by sulforhodamine B assay. Format: functional, cell-based. In outline: as §2
Assay [11] concerns Cryptococcus gattii species complex. The assay is described as follows: Antifungal activity against Cryptococcus gattii by two fold serial dilution method after 3 days by broth microdilution method in presence of 1 M osmotic stabilizer sorbitol. Format: functional, Cryptococcus bacillisporus. The following applies: 72 h.
Assay [12] relates to MCF7. The assay is described as follows: Anticancer activity against human MCF7 cells after 48 hrs by sulforhodamine B assay. Format: functional, cell-based. In outline:
as §2

In assay [13] the test system is Candida tropicalis. The assay can be described thus: Antifungal activity against Candida tropicalis by two fold serial dilution method. Format: functional. In outline:
as §1

The mark [14] stands for this setting: Homo sapiens, Jurkat, 48 h, read-out: IC50.
Where [15] appears, read: Homo sapiens, HL-60, 48 h, read-out: IC50.
The mark [16] stands for this setting: Homo sapiens, TK-10, 48 h, read-out: IC50.
Where [17] appears, read: Homo sapiens, UACC-62, 48 h, read-out: IC50.
Where [18] appears, read: Homo sapiens, MCF7, 48 h, read-out: IC50.

As usually defined, the MIC is the least concentration at which growth counts as inhibited. As a reminder, the IC50 is the concentration at which inhibition is half-maximal.

For `Cc1ccc(C(=O)/C=C/c2ccc3c(ccc[n+]3C)c2)cc1.[I-]`, the MIC in assay [1] is 125 µg/mL; in [2], over 31.2 µg/mL; in assay [4], 7.8 µg/mL; in assay [5] it was 62.5 µg/mL; in assay [7] it was 62.5 µg/mL; in [8], over 500 µg/mL. In addition, the MIC came out at 15.5 µg/mL in [11] and 15.6 µg/mL in assay [13]. In addition, the IC50 result in [3] (tk-10), in [6] (hl-60), in assay [9] (jurkat), in [10] (uacc-62) and in [12] (mcf7) was “Not Active” throughout.
`C[n+]1cccc2cc(/C=C/C(=O)c3ccc(Br)cc3)ccc21.[I-]`: the MIC in [1] was determined as 250 µg/mL; in [2], 31.2 µg/mL; in assay [4], 7.8 µg/mL; in [5] it was 15.6 µg/mL; in assay [7], 31.2 µg/mL; in [8], 125 µg/mL. The MIC in assay [11] is 7.8 µg/mL; in [13] it was 15.6 µg/mL. Besides, the IC50 entry in [3] (tk-10) was “Not Active”; in assay [6] (hl-60), “Not Active”; in assay [9] (setting [14]) it was 7.3 µg/mL; in assay [10] (uacc-62), “Not Active”; in assay [12] (mcf7) it was “Not Active”.
In the case of `Cc1ccc(C(=O)/C=C/c2ccc3ncccc3c2)cc1`, the minimum inhibitory concentration (MIC) in [1] is over 500 µg/mL; in [2], 7.8 µg/mL; in assay [4], over 500 µg/mL; in [5], over 31.2 µg/mL; in [7] it was 7.8 µg/mL (≈ 28.5 µM); in assay [8] it was over 500 µg/mL. Besides, the MIC was over 31.2 µg/mL in [11] and over 500 µg/mL in assay [13]. The IC50 entry is “Not Active” in assay [3] (tk-10); 8.28 µg/mL (≈ 30.3 µM) in [6] (setting [15]); “Not Active” in assay [9] (jurkat); “Not Active” in assay [10] (uacc-62); “Not Active” in [12] (mcf7).
On to `C[n+]1cccc2cc(/C=C/C(=O)c3ccc(Cl)cc3)ccc21.[I-]`, for which the MIC is 500 µg/mL in assay [1]; over 31.2 µg/mL in assay [2]; 15.6 µg/mL in assay [4]; 31.2 µg/mL in assay [5]; 125 µg/mL in [7]; over 500 µg/mL in assay [8]. The MIC in [11] was 15.6 µg/mL; in assay [13] it was 31.2 µg/mL. The IC50 result in [3] (tk-10) was “Not Active”; in assay [6] (setting [15]), 9.9 µg/mL; in assay [9] (setting [14]), 4.9 µg/mL; in [10] (uacc-62) it was “Not Active”; in assay [12] (mcf7), “Not Active”.
On to `COc1ccc(C(=O)/C=C/c2ccc3c(ccc[n+]3[O-])c2)cc1`, for which the MIC was over 500 µg/mL in [1]; 15.6 µg/mL in [2]; over 500 µg/mL in assay [4]; over 31.2 µg/mL in assay [5]; 15.6 µg/mL (≈ 51.1 µM) in assay [7]; over 500 µg/mL in [8]. For the same compound, the MIC in [11] is over 31.2 µg/mL; in assay [13], over 500 µg/mL. In addition, the IC50 worked out at 5.25 µg/mL (≈ 17.2 µM) in assay [3] (setting [16]); 14.8 µg/mL (≈ 48.5 µM) in assay [6] (setting [15]); 36.3 µg/mL (≈ 119 µM) in assay [9] (setting [14]); 4.3 µg/mL (≈ 14.1 µM) in assay [10] (setting [17]); 1.15 µg/mL (≈ 3.77 µM) in assay [12] (setting [18]).
Consider `O=C(/C=C/c1ccc2ncccc2c1)c1ccc(F)cc1`, for which the MIC in assay [1] is over 500 µg/mL; in [2] it was 7.8 µg/mL; in [4], 500 µg/mL (≈ 1800 µM); in assay [5] it was over 31.2 µg/mL; in assay [7] it was 7.8 µg/mL (≈ 28.1 µM); in [8], over 500 µg/mL. The MIC in assay [11] is over 31.2 µg/mL; in assay [13] it was over 500 µg/mL. Moreover, the IC50 was found to be 1 µg/mL (≈ 3.61 µM) in assay [3] (setting [16]); 20.8 µg/mL (≈ 75 µM) in assay [6] (setting [15]); 26.5 µg/mL (≈ 95.6 µM) in [9] (setting [14]); 5.6 µg/mL (≈ 20.2 µM) in assay [10] (setting [17]); 6.3 µg/mL (≈ 22.7 µM) in assay [12] (setting [18]).
Take `COc1ccc(C(=O)/C=C/c2ccc3c(ccc[n+]3C)c2)cc1.[I-]`: the minimal inhibitory concentration (MIC) is 62.5 µg/mL in assay [1]; over 31.2 µg/mL in assay [2]; 31.2 µg/mL in assay [4]; over 31.2 µg/mL in [5]; 125 µg/mL in assay [7]; 125 µg/mL in assay [8]. The MIC in [11] and in assay [13] was 62.5 µg/mL each time. Also, the IC50 result in [3] (tk-10) is “Not Active”; in [6] (setting [15]), 25.2 µg/mL; in assay [9] (setting [14]), 11.9 µg/mL; in [10] (uacc-62), “Not Active”; in assay [12] (mcf7) it was “Not Active”.
